ChEMBL document CHEMBL4715729, “UPLC-QTOFMS(E)-Guided Dereplication of the Endangered Chinese Species Garcinia paucinervis to Identify Additional Benzophenone Derivatives” (J Nat Prod, 2016)

Assays:
Assay type in all cases: functional, cell-based
MCF7 = experiment: Cytotoxicity against human MCF7 cells assessed as reduction in cell viability measured after 48 hrs by WST assay; settings: MCF7, 48 h
Procedure, shortened: (§1)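 Cells grown at 37 °C, 5% CO2 with 10% fetal calf serum and penicillin/streptomycin: MCF7 and MDA-MB-231 in DMEM glucose, SKBR3 in DMEM F12 glutamine. Seeded at 12×10^3 cells/well, dosed after 24 h at 5–200 μM from DMSO stocks (DMSO […]) for 48 h. Doxorubicin positive control. Read-out was 10% WST for 1 h in the dark, absorbance at 440 nm. Triplicate, % inhibition versus control, IC50 estimated.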

MDA-MB-231 = experiment: Cytotoxicity against human MDA-MB-231 cells assessed as reduction in cell viability measured after 48 hrs by WST assay; settings: MDA-MB-231, 48 h; procedure, shortened: as §1
SK-BR-3 = experiment: Cytotoxicity against human SK-BR-3 cells assessed as reduction in cell viability measured after 48 hrs by WST assay; settings: SK-BR-3, 48 h; procedure, shortened: as §1

Measured: IC50

CC(C)=CCC/C(C)=C/CC1(CC=C(C)C)C(=O)C(C(=O)c2ccc(O)c(O)c2)=C2OC(C)(C)C(O)C3OC23C1=O (stereo not given)
< 10 µM: all assays above

CC(C)=CCC/C(C)=C/C[C@]1(CC=C(C)C)C(=O)C2=C(OC(C)(C)C[C@H]2c2occc(=O)c2O)C(C(=O)c2ccc(O)c(O)c2)=C1O
< 10 µM: all assays above

CC(C)=CCC/C(C)=C/C[C@]1(CC=C(C)C)C(=O)C(O)=C(C(=O)c2ccc(O)c(O)c2)C1=O
< 10 µM: all assays above

CC(C)=CCC/C(C)=C/CC1(CC=C(C)C)C(=O)C(C(=O)c2ccc(O)c(O)c2)=C2OC(C)(C)CC3OC23C1=O (stereo not given)
< 10 µM: all assays above

CC(C)=CCC/C(C)=C/C[C@@]1(CC=C(C)C)C(=O)C2=C(OC(C)(C)C[C@H]2c2occc(=O)c2O)C(C(=O)c2ccc(O)c(O)c2)=C1O
< 10 µM: all assays above
